Test results: ChEMBL document CHEMBL4043300, “2 H-1,2,3-Triazole-Based Dipeptidyl Nitriles: Potent, Selective, and Trypanocidal Rhodesain Inhibitors by Structure-Based Design” (J Med Chem, 2018)
In brackets after ≈: the same amount, converted by molar mass.

Assays:
Rhodesain = Rhodesain (Trypanosoma brucei rhodesiense, UniProt Q95PM0); experiment: Inhibition of Trypanosoma brucei rhodesiense rhodesain using Cbz-Phe-Arg-AMC as substrate by fluorimetric method
How it was run: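 Fluorescence-based assay run at 25 °C in 50 mM sodium acetate pH 5.5 with 5 mM EDTA, 200 mM NaCl and 0.005% Brij35. IC50 values were converted to Ki with the Cheng-Prusoff equation. Values are the average of two measurements, each done in duplicate.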

Procathepsin L = Procathepsin L (Homo sapiens, UniProt P07711); experiment: Inhibition of human CatL using Cbz-Phe-Arg-AMC as substrate measured over 30 mins by fluorimetric method
Sequence of Procathepsin L (P07711 whole entry): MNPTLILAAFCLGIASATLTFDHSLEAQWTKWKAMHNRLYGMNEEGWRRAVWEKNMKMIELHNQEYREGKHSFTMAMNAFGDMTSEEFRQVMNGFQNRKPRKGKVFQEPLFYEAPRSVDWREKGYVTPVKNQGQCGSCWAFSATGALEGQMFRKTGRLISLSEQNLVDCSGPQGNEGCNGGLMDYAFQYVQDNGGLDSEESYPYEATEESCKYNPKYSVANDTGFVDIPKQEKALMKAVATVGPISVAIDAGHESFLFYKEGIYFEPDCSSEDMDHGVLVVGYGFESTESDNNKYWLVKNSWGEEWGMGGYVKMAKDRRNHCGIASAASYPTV
How it was run: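 Human cathepsin L in a fluorimetric assay in 50 mM Tris pH 6.5, 5 mM EDTA, 200 mM NaCl, 0.005% Brij35 at 25 °C. Ki was calculated from IC50 by Cheng-Prusoff. Value is the average of two measurements, each in duplicate.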

[1] = Selectivity index, ratio of Ki for human CatL to Ki for Trypanosoma brucei rhodesiense rhodesain
How it was run: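 Ki(hCatL)/Ki(RD). Fluorimetric assays at 25 °C: RD in 50 mM sodium acetate pH 5.5; hCatL in 50 mM Tris pH 6.5; both buffers with 5 mM EDTA, 200 mM NaCl, 0.005% Brij35. Ki derived from IC50 by Cheng-Prusoff. Each value is the mean of two measurements, each done in duplicate.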

[2] = system: Trypanosoma brucei rhodesiense; experiment: Antitrypanosomal activity against bloodstream form of Trypanosoma brucei rhodesiense STIB 900 assessed as parasite growth inhibition after 72 hrs by Alamar blue assay; type: functional; settings: STIB 900, 72 h
How it was run: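 Standard 72 h growth-inhibition assay with STIB 900 bloodstream trypomastigotes and Alamar Blue read-out. Value is the mean of at least 2 measurements.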

[3] = Octanol-water intrinsic distribution co-efficient, log D of the compound at 100 uM at pH 7.4 after 16 to 22 hrs by CAMDIS assay; type: physicochemical
How it was run: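 Octanol/aqueous buffer (pH 7.4) intrinsic distribution coefficient measured in the CAMDIS carrier-mediated distribution system.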

[4] = Solubility of the compound at pH 6.5 by LYSA; type: physicochemical; settings: buffer
How it was run: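 Lyophilization solubility assay at pH 6.5.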

L6 = experiment: Cytotoxicity against rat L6 cells after 72 hrs by Alamar blue assay; type: cell-based; settings: L6, 72 h
How it was run: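 Rat skeletal myoblast L6 cells in an Alamar Blue growth-inhibition assay. Value is the mean of at least 2 measurements.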

[5] = system: Trypanosoma brucei rhodesiense; experiment: Antitrypanosomal activity against bloodstream form of Trypanosoma brucei rhodesiense STIB 900 infected in NMRI mouse assessed as reduction of parasitemia at 50 mg/kg, po administered for 3 consecutive days starting 1 day post infection measured at 24 hrs post last dose relative to control; type: functional; parameters: scale not given: the % may be the effect or the level left
How it was run: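 Female mice infected with STIB900 were dosed orally at 50 mg/kg/day on three consecutive days, starting 1 day post-infection. Compound was in 100% DMSO diluted 10-fold in distilled water, given at 0.1 mL/10 g. Tail-blood parasitaemia was measured 24 h after the last dose versus 4 untreated infected controls. Values are means of 2 mice.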

[6] = Selectivity index, ratio of IC50 for rat L6 cells to IC50 for bloodstream form of Trypanosoma brucei rhodesiense STIB 900; type: toxicity; settings: read-out: Ratio IC50
How it was run: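 Ratio of L-6 rat skeletal myoblast IC50 to T. b. rhodesiense STIB 900 bloodstream trypomastigote IC50, both from Alamar Blue growth-inhibition assays. Each IC50 is the mean of at least 2 measurements.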

[7] = system: Trypanosoma brucei rhodesiense; experiment: Antitrypanosomal activity against bloodstream form of Trypanosoma brucei rhodesiense STIB 900 assessed as parasite growth inhibition after 2 hrs by Alamar blue assay; type: functional; settings: STIB 900, 2 h
How it was run: (§1)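 Bloodstream STIB 900 trypomastigotes, 1x10⁴ per well, exposed to eleven 3-fold serial dilutions at 37 °C/5% CO₂ for the stated pulse time. Parasites were then pelleted and washed four times, and an aliquot was regrown 72 h drug-free in triplicate plates. Resazurin was added for 2–4 h, fluorescence read at ex 536/em 588 nm, and IC50 taken by linear regression of sigmoidal curves. Melarsoprol served as control.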

[8] = system: Trypanosoma brucei rhodesiense; experiment: Antitrypanosomal activity against bloodstream form of Trypanosoma brucei rhodesiense STIB 900 assessed as parasite growth inhibition after 6 hrs by Alamar blue assay; type: functional; settings: STIB 900, 6 h; how it was run: as §1
[9] = system: Trypanosoma brucei rhodesiense; experiment: Antitrypanosomal activity against bloodstream form of Trypanosoma brucei rhodesiense STIB 900 assessed as parasite growth inhibition after 16 hrs by Alamar blue assay; type: functional; settings: STIB 900, 16 h; how it was run: as §1
[10] = system: Trypanosoma brucei rhodesiense; experiment: Antitrypanosomal activity against bloodstream form of Trypanosoma brucei rhodesiense STIB 900 assessed as parasite growth inhibition after 24 hrs by Alamar blue assay; type: functional; settings: STIB 900, 24 h; how it was run: as §1
[11] = system: Trypanosoma brucei rhodesiense; experiment: Antitrypanosomal activity against bloodstream form of Trypanosoma brucei rhodesiense STIB 900 assessed as parasite growth inhibition after 48 hrs by Alamar blue assay; type: functional; settings: STIB 900, 48 h; how it was run: as §1

Sequence of Rhodesain (Q95PM0 whole entry): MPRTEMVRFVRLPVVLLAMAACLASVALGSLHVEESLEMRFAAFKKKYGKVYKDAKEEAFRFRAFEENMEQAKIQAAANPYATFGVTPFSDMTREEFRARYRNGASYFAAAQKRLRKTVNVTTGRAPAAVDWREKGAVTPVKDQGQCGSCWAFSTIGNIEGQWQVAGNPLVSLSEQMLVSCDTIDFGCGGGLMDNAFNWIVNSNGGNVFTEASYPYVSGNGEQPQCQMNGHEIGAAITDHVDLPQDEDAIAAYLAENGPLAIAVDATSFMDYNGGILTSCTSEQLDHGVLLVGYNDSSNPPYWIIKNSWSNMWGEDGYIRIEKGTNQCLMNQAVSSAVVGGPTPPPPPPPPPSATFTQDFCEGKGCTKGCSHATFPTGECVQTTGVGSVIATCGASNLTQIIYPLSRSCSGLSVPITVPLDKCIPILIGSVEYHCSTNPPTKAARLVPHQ

| Compound | Ki (Rhodesain) | Ki (Procathepsin L) | Ratio Ki [1] | IC50 [2] | logD at 100 µM [3] | solubility [4] | IC50 (L6) | Activity [5] | selectivity ratio [6] | IC50 [7] | IC50 [8] | IC50 [9] | IC50 [10] | IC50 [11] |
| --- | --- | --- | --- | --- | --- | --- | --- | --- | --- | --- | --- | --- | --- | --- |
| COCCOc1ccc(C[C@H](NC(=O)c2cnn(-c3ccc(F)cc3)n2)C(=O)NC2(C#N)CC2)cc1Cl | 9 to 16 nM | 181 to 314 nM | 18 to 507 | 27 to 190 nM |  |  |  |  |  |  |  |  |  |  |
| N#CC1(NC(=O)[C@H](Cc2ccc(OC(F)(F)F)c(Cl)c2)NC(=O)c2cnn(-c3ccncc3)n2)CC1 | 16 nM | 82 nM | 5 | 0.6 nM | 3.69 | 5.2 µg/mL (≈ 10 µM) | > 10 µM | 43.3% |  |  |  |  |  |  |
| N#CC1(NC(=O)[C@H](Cc2ccc(Cl)c(Cl)c2)NC(=O)c2cnn(C3CCC3)n2)CC1 | 71 nM | 7 nM | 0.1 | 4 nM |  |  | 58.2 µM |  | 14600 |  |  |  |  |  |
| N#CC1(NC(=O)[C@H](Cc2ccc(OC(F)(F)F)c(Cl)c2)NC(=O)c2cnn(C3CC(F)(F)C3)n2)CC1 | 41 nM | 76 nM | 1.5 | 9 nM | 3.89 | 2.2 µg/mL (≈ 4.13 µM) | 50 µM |  | 5560 |  |  |  |  |  |
| N#CC1(NC(=O)[C@H](Cc2ccc(Cl)c(Cl)c2)NC(=O)c2cnn(C3CCOCC3)n2)CC1 | 4 nM | 93 nM | 23 | 23 nM |  |  | > 100 µM |  |  |  |  |  |  |  |
| Nc1nc(N)nc(Nc2ccc([As]3SCC(CO)S3)cc2)n1 (configuration not stated) [MELARSOPROL] |  |  |  | 4 to 9 nM |  |  |  |  |  | > 180 nM | 99 nM | 86 nM | 44 nM | 26 nM |
| N#CC1(NC(=O)[C@H](Cc2ccc(OC(F)(F)F)c(Cl)c2)NC(=O)c2cnn(-c3ccc(Br)cc3)n2)CC1 | 25 nM | 1080 nM | 43 | 28 nM |  | < 0.3 µg/mL | 7.6 µM |  | 271 |  |  |  |  |  |
| N#CC1(NC(=O)[C@H](Cc2ccc(OC(F)(F)F)c(Cl)c2)NC(=O)c2cnn(C3CCCCC3)n2)CC1 | 12 nM | 82 nM | 6.8 | 6 nM |  | 0.3 µg/mL (≈ 0.572 µM) | 31 µM |  | 5170 |  |  |  |  |  |
| N#CC1(NC(=O)[C@H](Cc2ccc(Cl)c(Cl)c2)NC(=O)c2cnn(C3CC(F)(F)C3)n2)CC1 | 18 nM | 64 nM | 3.6 | 8 nM |  |  | 54.8 µM | 15.8% | 6840 |  |  |  |  |  |
| Cc1ccc(C(=O)Nc2ccc(S(=O)(=O)O)c3cc(S(=O)(=O)O)cc(S(=O)(=O)O)c23)cc1NC(=O)c1cccc(NC(=O)Nc2cccc(C(=O)Nc3cc(C(=O)Nc4ccc(S(=O)(=O)O)c5cc(S(=O)(=O)O)cc(S(=O)(=O)O)c45)ccc3C)c2)c1 [SURAMIN] |  |  |  | 46 nM |  |  |  |  |  |  |  |  |  |  |
| N#CC1(NC(=O)[C@H](Cc2ccc(OC(F)(F)F)c(Cl)c2)NC(=O)c2cnn(C3CCC3)n2)CC1 | 11 nM | 11 nM | 1 | 1 nM | 3.88 | 11 µg/mL (≈ 22.1 µM) | 48 µM |  | 48000 |  |  |  |  |  |
| CC(C)C[C@H](NC(=O)c1cnn(-c2ccc(F)cc2)n1)C(=O)NC1(C#N)CC1 | 23 nM |  | 18 to 507 | 2200 nM | 3.3 | 42 µg/mL (≈ 109 µM) |  |  |  |  |  |  |  |  |
| CSc1ccc(OCc2ncc([N+](=O)[O-])n2C)cc1 [FEXINIDAZOLE] |  |  |  | 1710 to 2930 nM |  |  |  |  |  |  |  |  |  |  |
| N#Cc1ccccc1C[C@H](NC(=O)c1cnn(-c2ccc(F)cc2)n1)C(=O)NC1(C#N)CC1 | 7.4 to 597 nM |  | 18 to 507 |  |  |  |  |  |  |  |  |  |  |  |
| N#CC1(NC(=O)[C@H](Cc2ccc(OCC3CCC3)c(Cl)c2)NC(=O)c2cnn(-c3ccc(F)cc3)n2)CC1 | 16 nM | 314 nM | 20 | 27 nM |  | < 0.3 µg/mL | 7.6 µM |  | 281 |  |  |  |  |  |
